Compound activity (PubChem BioAssay)
Shown are actives, neighbours in structure and some others; about 2.6% of the full set was active somewhere.
V1R ag counter = agonists of human V1a receptor, primary screen, counter-screen for OXTR agonist project, fluorescence, CHO-V1R cells | Vasopressin V1a receptor (Homo sapiens), P37288 | Fluo-8 calcium fluorescence, agonist mode; 0% DMSO, 100% 3 nM vasopressin | activation, % at 3 µM | 320,000 tested, 0.25% active;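 active means activation above the mean activation of all tested compounds plus 3 SD, per screening run, cut at about 20% in these data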;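 further: signal is peak over basal fluorescence ratio across a 100 second FLIPR read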
OXTR ag = human OXTR agonists, primary screen, fluorescence, CHO-OTR cells, Fluo-8 calcium; Oxytocin receptor (Homo sapiens), P30559; Fluo-8 calcium fluorescence; normalized: DMSO 0%, oxytocin 100%; activation, % at 3 µM; 320,000 tested, 0.32% active; AID 2435, 2010;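 active means activation above the mean of all tested compounds plus 3 SD, cutoff set per screening run, cut at about 20% in these data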;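 further: peak over basal fluorescence ratio from a 100 s FLIPR kinetic read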
Target sequence (P30559 whole entry, looked up): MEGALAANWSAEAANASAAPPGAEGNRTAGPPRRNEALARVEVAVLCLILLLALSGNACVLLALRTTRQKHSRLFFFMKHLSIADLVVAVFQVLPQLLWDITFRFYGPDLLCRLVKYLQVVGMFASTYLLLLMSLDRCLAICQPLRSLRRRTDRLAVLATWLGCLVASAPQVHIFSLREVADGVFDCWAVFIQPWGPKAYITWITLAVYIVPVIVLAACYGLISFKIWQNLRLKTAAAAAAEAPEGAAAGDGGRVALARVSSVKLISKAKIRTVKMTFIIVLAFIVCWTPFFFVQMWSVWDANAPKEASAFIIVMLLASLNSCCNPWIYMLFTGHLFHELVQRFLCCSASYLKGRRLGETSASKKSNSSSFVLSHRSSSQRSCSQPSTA
OX1R antag-1 = OX1R (HCRTR1) antagonists, primary screen, fluorescence, CHO/OX1R cells, Fluo-8 calcium, orexin A; Orexin/Hypocretin receptor type 1 (Homo sapiens), O43613; inhibition, % at 5 µM; Fluo-8 calcium fluorescence; 330,000 tested, 0.43% active;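 active means inhibition above its plate's threshold, mean inhibition of all tested compounds on the plate plus 3 SD, cut at about 37% in these data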;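 further: 0% = orexin A challenge wells and 100% = SB-334867-A antagonist wells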
CHO parental Ca = ATP-evoked calcium signal inhibitors, parental CHO, primary screen, counter-screen for OX1R antagonist project, cell-based, fluorescence, Fluo-8 calcium dye; parental CHO-K1, ATP-induced calcium, Fluo-8 fluorescence; inhibition, % at 5.6 µM; 330,000 tested, 0.63% active;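 active means inhibition above that plate's mean sample inhibition plus 3 SD, cut at about 26% in these data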;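 further: 0% = ATP-challenged DMSO wells and 100% = DMSO wells without ATP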
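Assay system – parental CHO cells · Reagent – ATP stimulus · Detection – intracellular calcium via Fluo-8 no-wash fluorescent dye · Evaluation – percent inhibition of ATP-evoked calcium rise, normalized to controls · Controls – ATP wells versus no-ATP DMSO wells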
OX1R antag-2 = antagonists of human orexin 1 receptor (OX1R); Orexin/Hypocretin receptor type 1 (Homo sapiens), O43613; OX1R-expressing cells, FRET antagonist read-out; inhibition, % at 6.6 µM; 330,000 tested, 1.8% active; in the data active means inhibition mostly above about 38%, no sharp cut-off; inactive means mostly below about 40%;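 further: 0% = agonist challenge alone and 100% = reference antagonist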
OXTR potentiate = human OXTR potentiators, primary screen, fluorescence, CHO-OTR cells, Fluo-8 calcium; Fluo-8 calcium fluorescence, potentiator mode; 0% = oxytocin EC15, 100% = EC100; AID 2445, 2010; activation, % at 3 µM; 320,000 tested, 0.061% active; Oxytocin receptor (Homo sapiens), P30559;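 active means activation above that plate's cutoff, the mean activation of tested compounds plus 3 SD, cut at about 6.6% in these data, passing the limit was not always enough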;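 further: 100% uses oxytocin at 75 nM as the full agonist control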
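Assay system: CHO cell line stably expressing human OTR | Also added: Oxytocin at about EC15, sub-maximal agonist stimulus | Times: Compound 6 min at room temperature before oxytocin, 100 s read | Measured by: Fluo-8 intracellular calcium fluorescence, ex 470-495, em 515-575 nm | Controls: EC15 oxytocin alone as 0%, 75 nM oxytocin as 100%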
OX1R HTRF conf = OX1R (HCRTR1) antagonists, confirmation, cell-based, HTRF. shares compounds with OX1R antag-2. OX1R-expressing cells, HTRF antagonist assay. AID 492964, 2010. 1,800 tested, 49% active. inhibition, % at 6.6 µM; in the data active means inhibition above about 55%;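 further: CHO cells expressing OX1R stimulated with orexin A at about EC80; 0% = agonist challenge alone and 100% = reference antagonist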
CHO-K1 HTRF cnt = signal inhibition in parental CHO-K1 cells, counter-screen for OX1R antagonist project, cell-based, HTRF; shares compounds with OX1R antag-2; HTRF counterscreen; inhibition, % at 6.6 µM; 1,800 tested, 48% active; in the data active means inhibition above about 17%;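 further: 0% = agonist challenge with vehicle and 100% = vehicle alone without agonist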
Starred values were filed as active, the others as inactive; nt = no result shown; + = active, no number.

SMILES	V1R ag counter	OXTR ag	OX1R antag-1	CHO parental Ca	OX1R antag-2	OXTR potentiate	OX1R HTRF conf	CHO-K1 HTRF cnt
CCOc1ccccc1NC(=S)NNS(=O)(=O)c1c(C)cc(C)cc1C	1	-1	-13	-3	97*	-2	26	4
COc1ccc(C(=O)NCCn2cc(SCC(=O)Nc3cc(C)on3)c3ccccc32)cc1OC	1	-2	-14	-23	42	1	nt	nt
CCOC(=O)CC1ON(C)C(=O)N1c1ccc([N+](=O)[O-])cc1 (stereo not given)	0	0	-11	-3	101*	-13	26	17
COc1cccc2cc(-c3nc4ccccc4o3)c(=O)oc12	1	-3	0	-22	123*	2	25	18*
COc1cccc(OC)c1C(=O)Nc1ccc(C(=O)c2ccncc2)cc1	0	1	-25	-3	20	1	nt	nt
CC(C)NC(=O)c1ccc2c(c1)S(=O)(=O)c1ccccc1C2=O	-1	-1	-4	-10	153*	4	47	63*
CC(=O)Nc1c2c3c(cccc3n(C)c1=O)C(=O)c1ccccc1-2	0	1	-15	-4	154*	-3	43	65*
Cc1ccc2nc3c(cc(C(=O)NCC4CCCO4)c(=N)n3CCCOC(C)C)c(=O)n2c1 (stereo not given)	0	0	-15	-7	82*	-4	51	85*
Cc1nnc(NC(=O)c2oc3ccccc3c2C)s1	0	1	-11	-10	48	-3	nt	nt
O=C(O)c1cccc2c1C(=O)c1ccccc1C2=O	1	1	-8	-5	85*	2	64*	110*
Cc1ccc(S(=O)(=O)N2CCOCC2)cc1C(=O)NC(C)CCc1ccccc1 (stereo not given)	1	1	-13	-18	9	-1	nt	nt
Cc1cc(C)c(NC(=O)C2CCCN2CCOC(=O)c2cccc([N+](=O)[O-])c2)c(C)c1 (stereo not given)	1	-3	-7	-15	97*	-9	70*	8
COc1cccc(-c2nnn(CC(=O)N(CC(C)C)C3CCS(=O)(=O)C3)n2)c1 (stereo not given)	0	0	-16	-23	15	-4	nt	nt
CN(C)S(=O)(=O)c1ccc(NC(=O)CSc2ncnc3ccccc23)cc1	1	1	-1	-5	8	-6	nt	nt
O=C(Cc1ccccc1)NCC(=O)OCC(=O)c1ccc([N+](=O)[O-])cc1	-1	-1	0	2	86*	-7	53	42*
O=C(CSCc1c(F)cccc1Cl)Nc1ccccc1C(=O)N1CCOCC1	2	0	-8	-18	5	4	nt	nt
CCCCNC(=O)c1cc2c(=O)n3cccc(C)c3nc2n(CCN2CCOCC2)c1=N	-1	0	-24	-38	112*	-10	50	55*
Cc1cc(NC(=O)Cc2ccsc2)ccc1Br	1	0	-19	0	10	-11	nt	nt
Cc1ccc2nc(SCC(=O)c3ccc(O)cc3O)[nH]c2c1	-1	2	3	3	81*	-2	79*	-5
CCCOc1cccc(NC(=O)c2cc(C)oc2C)c1	-1	-3	-47	-35	78*	-8	20	13
N/C(=N\OC(=O)c1ccccc1)c1ccn[nH]1	0	-1	0	-10	7	1	nt	nt
COc1ccc2nc3sc(C(=O)NCCCN4CCc5ccccc5C4)cc3cc2c1	-1	-1	-18	-20	80*	-1	29	20*
CCSc1ccc([C@@H]2[C@H]3C(=O)N(CC)C(=O)[C@H]3[C@]3(C(=O)OC)CCCCN23)cc1OC	-1	-2	32	-29	84*	-3	76*	7
O=C(N/C=C/c1ccccc1)c1ccccc1	0	-2	-2	-24	22	-7	nt	nt
O=C(NCc1cccnc1)c1ccc(Cl)cc1[N+](=O)[O-]	2	0	-16	-21	77*	-10	41	33*
SMILES	V1R ag counter	OXTR ag	OX1R antag-1	CHO parental Ca	OX1R antag-2	OXTR potentiate	OX1R HTRF conf	CHO-K1 HTRF cnt
O=C(N/N=C/c1ccc(OCC(=O)N2CCCCC2)cc1)c1ccccc1O	1	0	-20	-22	7	0	nt	nt
CC(C)OCCCn1c(=NC(=O)c2cccs2)c(C#N)cc2c(=O)n3ccccc3nc21	1	-2	-16	-17	28	-4	nt	nt
Nc1c([N+](=O)[O-])cc(-c2cnc[nH]2)cc1[N+](=O)[O-]	1	-1	3	7	102*	-8	61*	102*
CN(CC(=O)NCCc1ccc(S(N)(=O)=O)cc1)CC(=O)Nc1ccccc1C(F)(F)F	1	-1	-3	-13	6	-6	nt	nt
O=c1oc2ccccc2cc1-c1cn2ccccc2n1	0	0	0	6	95*	-4	72*	20*
O=C(c1cc([N+](=O)[O-])cc([N+](=O)[O-])c1)N(c1ccccn1)c1ccccn1	-1	0	5	8	103*	-4	49	72*
CN(C)CCOc1ccc(-c2c(-c3ccsc3)sc3ccccc23)cc1	2	8	48	27	-5	-2	nt	nt
COc1ccc2oc(=O)c(C(=O)NCc3cccnc3)cc2c1	1	-1	-24	-21	83*	-12	35	40*
CC(SCC(=O)Nc1ccccc1)c1nc2ccccc2c(=O)[nH]1 (stereo not given)	0	1	-11	-15	12	6	nt	nt
CCOC(=O)c1cc2c(=O)n3ccccc3nc2n(Cc2ccccc2)c1=N	2	1	-16	4	60	-4	nt	nt
O=S(=O)(NCCc1csc(-c2ccccc2)n1)c1ccc2c(c1)OCCO2	7	6	13	-14	83*	-17	64*	1
Cc1cc(=O)oc2cc(Oc3ccc([N+](=O)[O-])cc3[N+](=O)[O-])ccc12	0	0	-11	-2	89*	2	59*	71*
COC(=O)c1ccccc1NC(=O)CSc1n[nH]c(-c2ccco2)n1	1	0	-10	-6	22	-3	nt	nt
